Residues, ends and D or L forms follow the SMILES beside them.
Key:
[1] = tested on: Aβ42-induced toxicity in differentiated PC-12 cells; assay: Inhibition of Aβ42-induced neurotoxicity, MTT assay; assay type: cell-based, rat; conditions: for Inhibition of Aβ42-induced neurotoxicity, single-dose screen: Aβ42 10 μM with 10-fold excess of derivative, 24 h, MTT, n ≥ 18
[Y1]Aβ42 = [Y1]Aβ42 (Homo sapiens, UniProt P05067, D672Y/Y681F); assay: Intrinsic Y fluorescence; assay type: binding; conditions: [Y1]Aβ42 5 μM, peptide 50 μM
[Y30]Aβ42 = [Y30]Aβ42 (Homo sapiens, UniProt P05067, A701Y/Y681F); assay: Intrinsic Y fluorescence; assay type: binding; conditions: [Y30]Aβ42 5 μM, peptide 50 μM, pH 7.4, 22°C
[2] = tested on: α-synuclein-induced toxicity in differentiated PC-12 cells; assay: Inhibition of α-synuclein-induced toxicity, MTT assay; assay type: cell-based, rat; conditions: α-synuclein 15 μM, increasing Aβ(39–42) concentrations, 24 h, n ≥ 15
Procedure, shortened: (§1)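 PC-12 cells differentiated with nerve growth factor (100 ng/mL, 48 h), then exposed for 24 h to the toxin with or without a range of test compound concentrations. Viability by MTT, scaled between medium and 1 μM staurosporine full kill (100% reduction). Controls were NaOH-matched vehicle and medium alone. Mean ± SEM of ≥3 independent experiments, 5 replicates per point.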

WT Aβ42 = WT Aβ42 (Homo sapiens, UniProt P05067); assay: Intrinsic Y fluorescence; assay type: binding; conditions: peptide 50 μM, pH 7.4, 22°C
Procedure, shortened: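 HFIP-treated peptide films were dissolved in 60 mM NaOH (10% of final volume) and diluted in 10 mM sodium phosphate, pH 7.4, to nominal Aβ42 5 μM ± test peptide 50 μM. Samples were spun at 5,000 g for 1 min, with concentrations verified by amino acid analysis. Ex 280 nm, em 290–400 nm, 22°C, ≥10 scans immediately. Buffer-subtracted, area integrated per micromole, normalized to Aβ42 alone; 4 experiments.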

[3] = tested on: mouse primary hippocampal neurons; conditions: cited from earlier work
[Y42]Aβ42 = [Y42]Aβ42 (Homo sapiens, UniProt P05067, A713Y/Y681F); assay: Intrinsic Y fluorescence; assay type: binding; conditions: [Y42]Aβ42 5 μM, peptide 50 μM, pH 7.4, 22°C
[Y20]Aβ42 = [Y20]Aβ42 (Homo sapiens, UniProt P05067, F691Y/Y681F); assay: Intrinsic Y fluorescence; assay type: binding; conditions: [Y20]Aβ42 5 μM, peptide 50 μM, pH 7.4, 22°C
[4] = tested on: alamethicin-induced toxicity in differentiated PC-12 cells; assay: Inhibition of alamethicin-induced toxicity, MTT assay; assay type: cell-based, rat; conditions: alamethicin 4 μM, increasing Aβ(39–42) concentrations, 24 h, n ≥ 15
Procedure, shortened: as §1

Question: With `CC[C@H](C)[C@H](NC(=O)[C@@H](NC(=O)[C@@H](N)C(C)C)C(C)C)C(=O)N[C@@H](C)C(N)=O` [VVIA-NH2] (H-VVIA-NH2) as the compound, how does the “Inhibition of Aβ42-induced neurotoxicity, single-dose screen” value (“Inhibition of Aβ42-induced neurotoxicity” below) [1] read?
Answer: as active as Aβ(39–42)

Question: What about the “Fold lower [Y1]Aβ42 fluorescence increase than with unmodified Aβ(39–42)” value ([Y1]Aβ42) of the same compound?
Answer: 1.8 times

Question: What about the “Decrease of [Y30]Aβ42 fluorescence upon addition of peptide” value ([Y30]Aβ42; mean ± SEM of 4 experiments) of the same compound?
Answer: 24 ± 3%

Question: Which “Protection from α-synuclein-induced toxicity” value [2] does the source give for `CC[C@H](C)[C@H](NC(=O)[C@@H](NC(=O)[C@@H](N)C(C)C)C(C)C)C(=O)N[C@@H](C)C(=O)O` [Aβ(39–42)] here?
Answer: only weak protection

Question: What about the “Change of WT Aβ42 fluorescence upon addition of peptide” value (WT Aβ42; WT Aβ42 5 μM) of the same compound?
Answer: did not change significantly

Question: What about the “Rescue from Aβ42-induced inhibition of miniature excitatory postsynaptic current frequency” value [3] of the same compound?
Answer: significantly rescued

Question: What about the “Dose dependence of inhibition of Aβ42-induced toxicity” value ([1]; Aβ42 10 μM, MTT and LDH) of the same compound?
Answer: dose-dependent inhibition

Question: What about the “Change of [Y42]Aβ42 fluorescence upon addition of peptide” value ([Y42]Aβ42) of the same compound?
Answer: did not change significantly

Question: What about the “Change of [Y20]Aβ42 fluorescence upon addition of peptide” value ([Y20]Aβ42) of the same compound?
Answer: did not change significantly

Question: What about the “Protection from alamethicin-induced toxicity” value [4] of the same compound?
Answer: only weak protection

Question: What about the “Change of [Y30]Aβ42 fluorescence upon addition of peptide” value ([Y30]Aβ42) of the same compound?
Answer: did not change significantly

Question: What does the source list for Ac-AIVV?
Answer: Inhibition of Aβ42-induced neurotoxicity, single-dose screen [1]: no inhibitory activity; [Y1]Aβ42 fluorescence increase compared with Aβ(39–42) ([Y1]Aβ42; Fig. S3): significantly lower

Question: For VVAA, which “Inhibition of Aβ42-induced neurotoxicity” value [1] is on record?
Answer: lost inhibitory activity

Question: Which “Decrease of Aβ42 fluorescence upon addition of peptide” value (WT Aβ42; Aβ42 5 μM, mean ± SEM of 4 experiments) does the source give for Ac-VVIA here?
Answer: 19 ± 3%

Question: And the “Inhibition of Aβ42-induced neurotoxicity” value [1]?
Answer: no inhibitory activity

Reference: publication PMC3240737 (Journal of medicinal chemistry, 2011)
